Biological target: T1, 5'-nucleotidase (Rattus norvegicus) (UniProt P21588)
T1 sequence (whole entry): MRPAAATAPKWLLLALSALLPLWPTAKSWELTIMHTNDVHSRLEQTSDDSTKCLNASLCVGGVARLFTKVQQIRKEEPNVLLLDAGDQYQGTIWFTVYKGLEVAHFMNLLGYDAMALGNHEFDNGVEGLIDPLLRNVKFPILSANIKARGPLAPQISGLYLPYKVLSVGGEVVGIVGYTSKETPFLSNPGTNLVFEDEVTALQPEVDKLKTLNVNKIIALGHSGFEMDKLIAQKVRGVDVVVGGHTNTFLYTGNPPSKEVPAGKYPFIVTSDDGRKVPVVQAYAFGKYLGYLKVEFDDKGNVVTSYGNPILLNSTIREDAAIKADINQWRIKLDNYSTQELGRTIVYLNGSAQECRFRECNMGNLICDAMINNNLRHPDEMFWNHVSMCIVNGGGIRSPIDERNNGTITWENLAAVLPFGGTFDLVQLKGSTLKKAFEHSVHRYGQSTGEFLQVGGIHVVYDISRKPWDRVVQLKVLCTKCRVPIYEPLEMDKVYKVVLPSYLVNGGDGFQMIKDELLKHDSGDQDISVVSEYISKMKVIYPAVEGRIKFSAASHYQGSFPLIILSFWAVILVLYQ
Assay: Activity at rat recombinant ecto-5'-nucleotidase expressed in baculovirus-infected insect Sf9 cells co-transfected with soluble glutathione-S-transferase assessed as compound dephosphorylation by capillary electrophoresis relative to AMP
Parameters: concentration or dose not given beside the values
How it was run: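 Purified GST-rat ecto-5'-NT fusion protein (baculovirus/insect cells, glutathione-agarose purified). 500 μM nucleoside monophosphate in 10 mM Hepes pH 7.4, 2 mM MgCl2, 1 mM CaCl2; 37 °C, 20 min; stopped at 99 °C for 5 min. Nucleoside product quantified by capillary electrophoresis (borate pH 9.1, UV 232 nm). Dephosphorylation expressed relative to AMP (100%). Two experiments, triplicate injections.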

Compound	Activity [%]
Nc1nc(SCCc2ccccc2)nc2c1ncn2[C@@H]1O[C@H](COP(=O)(O)O)[C@@H](O)[C@H]1O	0
Nc1nc(SCC2CCCCC2)nc2c1ncn2[C@@H]1O[C@H](COP(=O)(O)O)[C@@H](O)[C@H]1O	71
Nc1nc(SCc2ccccc2)nc2c1ncn2[C@@H]1O[C@H](COP(=O)(O)O)[C@@H](O)[C@H]1O	0
Nc1nc(SC2CCCCC2)nc2c1ncn2[C@@H]1O[C@H](COP(=O)(O)O)[C@@H](O)[C@H]1O	28
Nc1nc(SCCC2CCCCC2)nc2c1ncn2[C@@H]1O[C@H](COP(=O)(O)O)[C@@H](O)[C@H]1O	96
CCCCCCSc1nc(N)c2ncn([C@@H]3O[C@H](COP(=O)(O)O)[C@@H](O)[C@H]3O)c2n1	84
Nc1nc(SCCC2COCCO2)nc2c1ncn2[C@@H]1O[C@H](COP(=O)(O)O)[C@@H](O)[C@H]1O (some centres not stated)	67

Next, values leading:

Activity [%]	Compound
104	Nc1nc(SCCC2OCCO2)nc2c1ncn2[C@@H]1O[C@H](COP(=O)(O)O)[C@@H](O)[C@H]1O
47	CCCSc1nc(N)c2ncn([C@@H]3O[C@H](COP(=O)(O)O)[C@@H](O)[C@H]3O)c2n1
71	Nc1nc(SC2CCCC2)nc2c1ncn2[C@@H]1O[C@H](COP(=O)(O)O)[C@@H](O)[C@H]1O
0	C=CCSc1nc(N)c2ncn([C@@H]3O[C@H](COP(=O)(O)O)[C@@H](O)[C@H]3O)c2n1
0	C#CCSc1nc(N)c2ncn([C@@H]3O[C@H](COP(=O)(O)O)[C@@H](O)[C@H]3O)c2n1
